# Screening data: PubChem, Sanford-Burnham Center for Chemical Genomics
# Compounds with a hit are over-represented: about 4.4% of the library has one in this group of screens.
# MPTP block: blocks calcium-induced mitochondrial swelling | hit rate 1.4% among 360,000 | inhibition, % at 10 µM | isolated mouse mitochondria, Ca2+ swelling absorbance, 30 min;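 active = inhibition of 50% or more, scaled per plate between neutral and stimulator controls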;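 also: 0% = DMSO wells given calcium and 100% = 1 mM EGTA wells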
# SENP1 FRET inh: inhibitors of human SENP1 SUMO protease catalytic domain. Q9P0U3. recombinant SENP1 catalytic domain, CyPet-SUMO1-YPet FRET cleavage. inhibition, % at 10 µM. hit rate 0.21% among 360,000;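 active = inhibition at least 30% at 10 µM, raw YFP signal under a set limit, fluorescence ratio 0.5 to 1.5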;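 also: 0% = enzyme with DMSO and 100% = no enzyme wells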
# Target sequence (Q9P0U3 419-644 limits assumed): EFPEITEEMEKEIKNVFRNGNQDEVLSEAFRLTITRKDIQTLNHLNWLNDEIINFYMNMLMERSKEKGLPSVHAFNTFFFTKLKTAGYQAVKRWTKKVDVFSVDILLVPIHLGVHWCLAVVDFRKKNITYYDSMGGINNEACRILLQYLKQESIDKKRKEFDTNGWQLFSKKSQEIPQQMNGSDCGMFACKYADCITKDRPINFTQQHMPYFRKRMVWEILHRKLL
#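 Assay system: hSENP1 catalytic domain, recombinant. Amount: SENP1 enzyme, 20 pM final. Schedule: 50 min reaction, RT, dark. Technique: FRET, CFP and YFP emission. Control set: no-enzyme wells low, DMSO-plus-enzyme wells high control.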
# NR3A LBD binder: modulators (binders) of human NR3A ligand-binding domain; NR3A LBD differential scanning fluorimetry, Tm shift; 0% = protein alone, 100% = glycine-bound protein; Tm shift relative to glycine control, % at 25 µM; hit rate 2.5% among 340,000; AID 1259313;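 active = melting temperature shift of at least 10% of the positive control shift, at one fixed dose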
# EBI2 antag: antagonists of human EBI2 receptor | EBI2 beta-arrestin recruitment, luminescence, 7a,25-OHC stimulated | inhibition, % at 5 µM | hit rate 0.81% among 360,000 | AID 651636; in the data active = inhibition above about 38%;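 also: enzyme fragment complementation signal reports receptor beta-arrestin coupling in cells; 0% = agonist plus DMSO wells and 100% = wells without agonist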
# Target sequence (P32249 whole entry, looked up, the tested form may be a part): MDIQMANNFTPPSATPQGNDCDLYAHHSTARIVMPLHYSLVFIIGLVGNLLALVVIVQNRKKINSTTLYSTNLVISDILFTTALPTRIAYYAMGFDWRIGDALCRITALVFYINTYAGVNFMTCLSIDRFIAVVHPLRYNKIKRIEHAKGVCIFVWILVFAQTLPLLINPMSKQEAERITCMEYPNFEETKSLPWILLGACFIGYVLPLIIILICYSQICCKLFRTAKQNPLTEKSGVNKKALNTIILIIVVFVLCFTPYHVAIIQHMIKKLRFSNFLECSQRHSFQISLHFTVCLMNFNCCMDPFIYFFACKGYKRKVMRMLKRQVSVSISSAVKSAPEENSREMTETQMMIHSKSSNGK
# Rh123 counter: Rhodamine 123 counter-screen of mitochondrial pore hits | shares compounds with MPTP block | isolated mitochondria, membrane potential, Rhodamine 123 fluorescence | inhibition, % at 10 µM | hit rate 78% among 5,000; in the data active = inhibition above about 22%;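 also: 0% = DMSO vehicle and 100% = positive control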
# MPTP abs DR: MPTP inhibition, dose response swelling confirmation. shares compounds with MPTP block. isolated mitochondria swelling, absorbance. IC50, µM. hit rate 58% among 780; in the data active = IC50 below about 20 µM
# MPTP cs DR: counter-screen for mitochondrial permeability transition pore inhibitors, dose response; hit rate 49% among 780; shares compounds with MPTP block; AID 651564; IC50, µM; isolated mitochondria counterscreen, fluorescence read-out; in the data active = IC50 below about 80 µM
# The depositor's hits bear a star; i = inactive; x = no result shown; ! = not active in a repeat.
SMILES,MPTP block,SENP1 FRET inh,NR3A LBD binder,EBI2 antag,Rh123 counter,others
COc1ccc(CCN2CC(C(=O)NCCCn3nc(C)cc3C)CCC2=O)cc1 (centres undefined),0,-1,0,6,x,
Cc1ccccc1NC(=O)NC1(C(=O)NCCCN2CCOCC2)CCCCC1,-3,0,x,-6,x,
CN1CCN(S(=O)(=O)c2ccc(N(C)Cc3cccc(F)c3)nc2)CC1,-1,-1,-2,-8,x,
c1ccc(-c2nc3ccccn3c2-c2ccccc2)cc1,2,-1,-1,-18,x,
CCOC(=O)c1cc(=O)nc(N)s1,-1,0,x,-20,x,
Cc1ccc(CNC(=O)Cc2cccs2)cc1,-1,0,-4,-7,x,
COc1ccc(Cl)cc1NC(=O)CN1CCc2ccccc2C1,2,1,0,3,x,
CCOC(=O)CNNC(=O)Nc1ccc(Cl)c(Cl)c1,69*,1,-1,4,65*,
CCC1CCCCN1S(=O)(=O)c1ccc(NC(=O)c2ccncc2)cc1 (centres undefined),75*,2,4,1,89*,
Cc1ccc(S(=O)(=O)N2CCOCC2)cc1NC(=O)c1cc([N+](=O)[O-])ccc1N1CCOCC1,-1,1,2,9,x,
Cc1cccc(NC(=O)C2c3ccccc3Oc3ccccc32)n1,-1,1,-1,6,x,
Cc1ccc(NCc2nnc(SCC(=O)Nc3cccc(O)c3)n2CC2CCCO2)c(C)c1 (centres undefined),0,0,-2,7,x,
CCOc1ccccc1CN1CCCC(C(=O)Nc2cccc(-n3cccn3)c2)C1 (centres undefined),58*,0,0,10,9,MPTP abs DR=6.8*;MPTP cs DR=18*
CN1CCCC(CC2c3ccccc3Sc3ccccc32)C1 (centres undefined),100*,2,-1,-8,-19,MPTP abs DR=9.4*;MPTP cs DR=>80
CN(/N=C/c1cc(Cl)cc(Cl)c1O)C(=S)NC(C)(C)C,85*,-38,31*,1,75*,
c1ccc(-c2nc(-c3cccnc3)cs2)cc1,0,4,0,4,x,
COc1ccc(-c2cc(C(=O)Nc3cc(OC)cc(C(=O)Nc4cccc(C(F)(F)F)c4)c3)[nH]n2)cc1,55*!,0,29*,23,56*,
CCCCNc1cc(C)nc(NCc2ccccc2)n1,104*,-3,-4,5,131*,
COc1cccc(C=Nc2cc(C)cc(C)c2)c1O,-2,8,-4,-10,x,
O=C1N/C(=C\c2ccc(O)cc2)C(=O)c2ccccc21,73*,15,5,0,-7,
O=C(N/N=C/c1c(O)ccc2ccccc12)c1[nH]ncc1Br,55*,-25,30*,-6,55*,
CCN(C1CCCCC1)S(=O)(=O)c1ccc(S(=O)(=O)NCc2ccncc2)cc1,98*,1,6,0,93*,
CCC(C(=O)NCc1ccc(F)cc1)N(Cc1ccco1)C(=O)c1snc(C(N)=O)c1N (centres undefined),2,-3,-10,-3,x,
CC(C)(C)c1cc(C(=O)NNc2cc(C(F)(F)F)ccc2Cl)n(Cc2ccccc2)n1,75*,0,3,2,78*,
CCCCCc1ccc(S(=O)(=O)NCCc2ccncc2)cc1,63*,0,-7,15,83*,
SMILES,MPTP block,SENP1 FRET inh,NR3A LBD binder,EBI2 antag,Rh123 counter,others
OC1(c2ccc3ccccc3c2)CCN(Cc2ccccc2)C1 (centres undefined),55*,2,1,6,-3,MPTP abs DR=i;MPTP cs DR=>80
OCCOCCNc1ncnc2c1c(-c1ccccc1)cn2-c1ccccc1,10,-10,3,-5,x,
O=C(c1cc(C(=O)N2CCCC2)cc([N+](=O)[O-])c1)N1CCCC1,-1,0,0,-1,x,
Cc1cc(C)cc(N(CC(=O)NC2CCCC2)C(=O)C2(C)CC(=O)N=C3C=CC=CN32)c1 (centres undefined),1,2,0,-2,x,
Cc1cccc(OCC(=O)Nc2ccncc2)c1C,82*,3,0,-14,87*,
FC(F)(F)c1cccc(NC(=S)NCc2ccccc2)c1,106*,0,3,-1,115*,
Cc1cccc(C2(c3cccc(C)c3)CC2C(=O)Nc2ccc([N+](=O)[O-])cc2O)c1 (centres undefined),96*,3,15*,20,68*,
CC(C)(C)NC(=S)Nc1cccc(C(F)(F)F)c1,65*,3,-7,-6,84*,
CN(C)C(=O)N1CCC(C(=O)N2CCCC(C(=O)c3cccc4ccccc34)C2)CC1 (centres undefined),2,0,-1,2,x,
CCC1CCCCN1S(=O)(=O)c1ccc(C(=O)Nc2nnc(C3CC3)o2)cc1 (centres undefined),-4,0,-1,-1,x,
Cc1cc(C(=O)COc2ccccc2C(N)=O)c(C)n1CC1CCCO1 (centres undefined),93*,0,2,-5,80*,
COc1ccccc1C=NNC(=O)NN=Cc1ccccc1OC,-2,3,-1,2,x,
O=C(N/N=C/c1ccc(OC(F)F)cc1)c1ccc(Br)cc1,4,2,5,9,x,
COC(=O)c1ccccc1OCCCOc1ccc(C=O)cc1OC,58*,1,-5,-1,-8,MPTP abs DR=11*;MPTP cs DR=>80
O=C1C2CC=CCC2C(=O)N1c1ccc(N2CCN(c3ccccn3)CC2)c([N+](=O)[O-])c1 (centres undefined),55*,2,-14,8,45*,
CCCc1ccc(C2C3=C(CC(C)(C)CC3=O)NC3=C2C(=O)c2ccccc23)cc1 (centres undefined),81*,2,0,16,52*,
CCCCCCCCN1C(=O)[C@H](CC(=O)NCCC(C)C)C[C@@]2(C(=O)OCC)CCCC=C12,-4,-1,x,3,x,
O=C(Nc1ccc(Oc2ccccc2)cc1)C1CCN(c2c3c(nc4ncnn24)CCC3)CC1,67*,4,-13,10,76*,
Cn1nc(C(=O)Nc2cccc(Cl)c2)cc1C(=O)Nc1cccc(Cl)c1,57*,-1,1,19,84*,
CSc1ccccc1NC(=O)Nc1cccc(Cl)c1,62*,2,10*,-6,85*,
CCOc1cc(NC(=O)C2CC2)c(OCC)cc1NC(=O)c1cccc(F)c1,106*,-2,0,10,0,MPTP abs DR=>100;MPTP cs DR=>80
CCOC(=O)c1cc(-c2ccccc2)sc1NC(=O)C(C)OC(=O)c1cccnc1OCC (centres undefined),68*,2,1,19,-1,MPTP abs DR=>100;MPTP cs DR=>80
Cc1ccc(-c2cc(C(=O)NCc3ccc4c(c3)OCO4)[nH]n2)c(O)c1C,61*,1,8,21,71*,
CC(=O)NC(NC(=S)Nc1cccc(Br)c1)C(Cl)(Cl)Cl (centres undefined),95*,1,-5,5,76*,
S=C(NCc1ccc(Cl)cc1)Nc1ccc(Cl)cc1Cl,100*,3,1,2,87*,
